Assay results as given in ChEMBL document CHEMBL1142660, “Optimization and validation of a docking-scoring protocol; application to virtual screening for COX-2 inhibitors” (J Med Chem, 2005).

Assays:
[1] = molecular target: Prostaglandin G/H synthase 1 (Homo sapiens) (UniProt P23219); assay: Inhibition of COX-1 in human immunoassay; set-up: concentration or dose not given beside the values
[2] = molecular target: T1, Prostaglandin G/H synthase 2 (Homo sapiens) (UniProt P35354); assay: Inhibition of COX-2 in human immunoassay; set-up: concentration or dose not given beside the values
T1 sequence (whole entry): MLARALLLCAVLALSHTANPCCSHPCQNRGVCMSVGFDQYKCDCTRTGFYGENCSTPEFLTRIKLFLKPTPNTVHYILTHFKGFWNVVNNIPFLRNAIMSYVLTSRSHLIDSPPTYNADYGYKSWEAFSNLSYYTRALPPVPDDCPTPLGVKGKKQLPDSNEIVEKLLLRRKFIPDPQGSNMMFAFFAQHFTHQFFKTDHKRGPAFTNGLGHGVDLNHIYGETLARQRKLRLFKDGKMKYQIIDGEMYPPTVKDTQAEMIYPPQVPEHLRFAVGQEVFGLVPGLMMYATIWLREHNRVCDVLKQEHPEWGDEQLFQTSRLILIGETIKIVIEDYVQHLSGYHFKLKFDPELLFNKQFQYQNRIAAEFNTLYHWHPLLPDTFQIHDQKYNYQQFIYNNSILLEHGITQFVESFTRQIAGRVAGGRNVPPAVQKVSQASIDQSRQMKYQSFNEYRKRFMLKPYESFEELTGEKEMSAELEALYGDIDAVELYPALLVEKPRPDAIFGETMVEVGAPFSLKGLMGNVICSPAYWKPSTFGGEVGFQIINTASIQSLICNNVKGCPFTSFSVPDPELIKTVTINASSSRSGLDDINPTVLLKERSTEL
In short: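 Human COX-2 enzyme immunoassay kit, run per the manufacturer's instructions. Each compound was tested at a single concentration of 1 µM, and the read-out was percent inhibition of enzyme activity.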

Sequence of Prostaglandin G/H synthase 1 (Homo sapiens) (P23219 whole entry): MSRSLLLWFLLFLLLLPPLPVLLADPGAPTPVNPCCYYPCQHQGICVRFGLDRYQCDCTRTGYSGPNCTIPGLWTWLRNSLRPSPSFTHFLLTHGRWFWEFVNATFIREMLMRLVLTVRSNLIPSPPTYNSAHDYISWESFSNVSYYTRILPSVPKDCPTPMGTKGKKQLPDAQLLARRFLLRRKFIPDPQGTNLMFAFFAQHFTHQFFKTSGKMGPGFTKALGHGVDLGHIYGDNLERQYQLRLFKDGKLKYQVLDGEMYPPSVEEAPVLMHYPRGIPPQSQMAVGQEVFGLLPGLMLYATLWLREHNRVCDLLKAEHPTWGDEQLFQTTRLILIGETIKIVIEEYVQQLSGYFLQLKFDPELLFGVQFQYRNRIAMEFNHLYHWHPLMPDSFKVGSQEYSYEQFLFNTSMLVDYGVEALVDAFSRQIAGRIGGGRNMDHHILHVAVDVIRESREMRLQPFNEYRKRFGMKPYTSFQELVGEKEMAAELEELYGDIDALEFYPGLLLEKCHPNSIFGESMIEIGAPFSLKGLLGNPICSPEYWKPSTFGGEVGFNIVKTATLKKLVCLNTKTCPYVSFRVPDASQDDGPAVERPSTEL

Structure (SMILES)	Enzyme inhibition [1] [%]	Enzyme inhibition [2] [%]
C/C(=N\Nc1ccc(S(N)(=O)=O)cc1)c1ccccn1	38	39
CS(=O)(=O)c1cc(Nc2ccc(Br)cc2)ncn1	14	60
NS(=O)(=O)c1ccc(NCc2cnc3ccccc3n2)cc1	11	54
NS(=O)(=O)c1ccc(CCNS(=O)(=O)c2ccc(Cl)cc2Cl)cc1	23	30
NS(=O)(=O)c1ccc(CCNS(=O)(=O)c2ccccc2[N+](=O)[O-])cc1	61	22
NS(=O)(=O)c1ccc(NC2=CC(=O)C(=O)c3ccccc32)cc1	14	27
Cc1onc(-c2ccccc2)c1C(=O)Nc1ccc(S(N)(=O)=O)cc1	23	48
NS(=O)(=O)c1ccc(Cl)c(C(=O)Nc2cccc([N+](=O)[O-])c2)c1	23	57
NS(=O)(=O)c1ccc(NC(=S)NC(=O)c2ccc(Cl)cc2Cl)cc1	8	22
NS(=O)(=O)c1ccc(Nc2nc(-c3ccccc3)cs2)cc1	61	29
NS(=O)(=O)c1ccc(N/C=C/C(=O)c2ccncc2)cc1	11	42
NS(=O)(=O)c1ccc(CCNC(=O)c2ccccc2Br)cc1	46	10
